Measured values taken from ChEMBL document CHEMBL4152273, “Development of novel amino-quinoline-5,8-dione derivatives as NAD(P)H:quinone oxidoreductase 1 (NQO1) inhibitors with potent antiproliferative activities” (Eur J Med Chem, 2018).
Active and inactive are the calls of the source. The rule behind the calls is not given here.

How the values were obtained:
HeLa S3 [1] = assay: Induction of mitochondrial membrane potential loss in human HeLaS3 cells after 24 hrs by MITO-ID MP dye based assay; format: functional, cell-based
In short: (§1)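 Cells plated at 2.5 × 10^5/mL and treated with 0.01–5 μM, CCCP as positive control or DMSO vehicle for 24 h at 37 °C. MITO-ID MP dye loaded in the dark for 30 min at 37 °C, then fluorescence read at Ex 490 nm and Em 590 nm.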

[2] = target: T1, NAD(P)H dehydrogenase [quinone] 1 (Homo sapiens, UniProt P15559); assay: Inhibition of NQO1 activity in human HeLaS3 cells incubated for 24 hrs measured every 20 secs for 5 mins; format: cell-based
T1 sequence (P15559 whole entry): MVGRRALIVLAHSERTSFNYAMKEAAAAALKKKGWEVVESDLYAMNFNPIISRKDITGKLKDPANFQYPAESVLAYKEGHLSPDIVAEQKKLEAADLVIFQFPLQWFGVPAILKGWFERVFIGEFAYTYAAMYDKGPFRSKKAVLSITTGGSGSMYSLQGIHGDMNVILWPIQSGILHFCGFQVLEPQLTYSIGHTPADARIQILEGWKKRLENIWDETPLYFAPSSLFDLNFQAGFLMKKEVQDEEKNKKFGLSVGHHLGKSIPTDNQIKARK

Homo sapiens [3] = species on record: Homo sapiens; assay: Increase in ROS production in human KBVIN cells after 24 hrs in presence of H2O2 by DCFH-DA dye based flow cytometry; format: functional, cell-based
Homo sapiens [4] = species on record: Homo sapiens; assay: Induction of mitochondrial membrane potential loss in human KBVIN cells after 24 hrs by MITO-ID MP dye based assay; format: functional, cell-based; in short: as §1
HeLa S3 [5] = assay: Increase in ROS production in human HeLaS3 cells after 24 hrs in presence of H2O2 by DCFH-DA dye based flow cytometry; format: functional, cell-based
[6] = target: T1, NAD(P)H dehydrogenase [quinone] 1; assay: Inhibition of NQO1 activity in human KBVIN cells incubated for 24 hrs measured every 20 secs for 5 mins; format: cell-based
[7] = Cytotoxicity against human KBVIN cells assessed as decrease in cell viability after 72 hrs in presence of free radical scavenger NAc by MTT assay; format: functional, cell-based; conditions: in the assay text read “SRB assay” for “MTT assay”
In short: (§2)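 NQO1 dependency: cells co-treated for 72 h with test compound plus […] or 40 mM N-acetylcysteine. Viability read by SRB: TCA fixation, 0.04% sulforhodamine B staining, acetic acid wash, dye solubilized in 10 mM Tris base, absorbance at 515 nm. Results given as IC50 or mean ± SD; three independent measurements.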

HeLa S3 [8] = assay: Cytotoxicity against human HeLaS3 cells assessed as decrease in cell viability after 72 hrs in presence of NQO1 inhibitor dicoumarol by MTT assay; format: functional, cell-based; conditions: HeLa S3, 72 h, in the assay text read “SRB assay” for “MTT assay”; in short: as §2
[9] = Cytotoxicity against human KBVIN cells assessed as decrease in cell viability after 72 hrs in presence of NQO1 inhibitor dicoumarol by MTT assay; format: functional, cell-based; conditions: in the assay text read “SRB assay” for “MTT assay”; in short: as §2
HeLa S3 [10] = assay: Cytotoxicity against human HeLaS3 cells assessed as decrease in cell viability after 72 hrs in presence of free radical scavenger NAc by MTT assay; format: functional, cell-based; conditions: HeLa S3, 72 h, in the assay text read “SRB assay” for “MTT assay”; in short: as §2
HeLa S3 [11] = assay: Induction of apoptosis in human HeLaS3 cells assessed as annexin V-positive cells at 0.2 uM after 72 hrs by annexin V-FITC/PI dual staining based flow cytometry relative to control; format: functional
In short: (§3)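 Cells cultured overnight, then exposed in triplicate to 0.2, 0.6 or 1.8 μM or vehicle for 72 h. Annexin V-positive percentage given as mean ± SD of three independent experiments.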

HeLa S3 [12] = assay: Induction of apoptosis in human HeLaS3 cells assessed as decrease in Bcl-2 expression levels after 72 hrs by Western blot analysis; format: functional, cell-based
In short: (§4)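 Sub-confluent cells at 1.5 × 10^5/mL treated 72 h in DMEM with 10% FBS at the indicated doses or 0.1% DMSO vehicle. Lysates immunoblotted for Bax, Bcl-2 and caspase-3, detected with HRP secondary antibodies and chemiluminescence. Band densities normalized to β-actin by densitometry; mean ± SD of three separate experiments.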

[13] = Cytotoxicity against human EEC assessed as decrease in cell viability after 72 hrs by MTT assay
In short: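 Endometrial epithelial cells maintained in RPMI-1640 with 10% FBS at 37 °C, 5% CO2. Exposed 72 h to the indicated concentrations, proliferation assessed by MTT; inhibition (%) reported as mean ± SD of three independent experiments.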

HeLa S3 [14] = assay: Induction of apoptosis in human HeLaS3 cells assessed as annexin V-positive cells at 0.6 uM after 72 hrs by annexin V-FITC/PI dual staining based flow cytometry relative to control; format: functional; in short: as §3
HeLa S3 [15] = assay: Induction of apoptosis in human HeLaS3 cells after 72 hrs by annexin V-FITC/PI dual staining based flow cytometry; format: functional, cell-based; in short: as §3
HeLa S3 [16] = assay: Induction of apoptosis in human HeLaS3 cells assessed as increase in caspase-3 cleavage at 0.2 to 1.8 uM after 72 hrs by Western blot analysis; format: functional, cell-based; in short: as §4
HeLa S3 [17] = assay: Induction of apoptosis in human HeLaS3 cells assessed as annexin V-positive cells at 1.8 uM after 72 hrs by annexin V-FITC/PI dual staining based flow cytometry relative to control; format: functional; in short: as §3
HeLa S3 [18] = assay: Induction of apoptosis in human HeLaS3 cells assessed as increase in Bax expression levels after 72 hrs by Western blot analysis; format: functional, cell-based; in short: as §4

| SMILES | Activity (HeLa S3 [1]) | IC50 [2] [nM] | Activity (Homo sapiens [3]) | Activity (Homo sapiens [4]) | Activity (HeLa S3 [5]) | IC50 [6] [nM] | IC50 [7] [nM] | IC50 (HeLa S3 [8]) [nM] | IC50 [9] [nM] | IC50 (HeLa S3 [10]) [nM] | Activity (HeLa S3 [11]) [%] | Activity (HeLa S3 [12]) | Activity [13] | Activity (HeLa S3 [14]) [%] | Activity (HeLa S3 [15]) | Activity (HeLa S3 [16]) | Activity (HeLa S3 [17]) [%] | Activity (HeLa S3 [18]) |
| --- | --- | --- | --- | --- | --- | --- | --- | --- | --- | --- | --- | --- | --- | --- | --- | --- | --- | --- |
| O=C1C=C(NCCc2c[nH]c3ccccc23)C(=O)c2ncccc21 | Dose-dependent effect | 6250 | Dose-dependent effect | Dose-dependent effect | Dose-dependent effect | 550 |  |  |  |  |  |  |  |  |  |  |  |  |
| CN1CCN(c2ccc(NC3=CC(=O)c4ncccc4C3=O)cc2)CC1 | Dose-dependent effect |  | Dose-dependent effect | Dose-dependent effect | Dose-dependent effect |  | > 3000 | > 3000 | > 3000 | > 3000 |  |  |  |  |  |  |  |  |
| COC(=O)/C=C/c1cccc(CNC2=CC(=O)c3ncccc3C2=O)c1 | Dose-dependent effect | 5250 | Dose-dependent effect | Dose-dependent effect | Dose-dependent effect | 530 |  |  |  |  |  |  |  |  |  |  |  |  |
| CN1CCN(c2ccc(NC3=CC(=O)c4cccnc4C3=O)cc2)CC1 | Dose-dependent effect | 440 | Dose-dependent effect | Dose-dependent effect | Dose-dependent effect | 570 | > 3000 | > 3000 | > 3000 | > 3000 | 12.8 | Dose-dependent effect | Non-Toxic | 27.6 | Dose-dependent effect | Active | 66.3 | Dose-dependent effect |
